Measured values from PubChem BioAssay AID2541 (The Scripps Research Institute Molecular Screening Center, 2010).
Active and inactive are the calls of the source.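 How the source made its calls: active means inhibition of at least 50%; inactive means inhibition below 50%.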

molecular target: NADPH oxidase 1 (Homo sapiens) (UniProt Q9Y5S8); test: cellular NOX1 ROS production inhibition – luminescence, HT29 cells, confirmation (AID 2541); conditions: luminol ROS chemiluminescence, 1 h, at 3.3 µM, hits give high values
Summary of the method: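 material = HT29 colon epithelial cell line with endogenous NOX1 | incubation = 1 h compound pre-incubation before luminol/HRP addition | measured by = luminol chemiluminescence of intracellular ROS | read-out = % inhibition of luminescence | repeats = triplicate wells per compound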

NADPH oxidase 1 (Homo sapiens), sequence (Q9Y5S8 whole entry, looked up): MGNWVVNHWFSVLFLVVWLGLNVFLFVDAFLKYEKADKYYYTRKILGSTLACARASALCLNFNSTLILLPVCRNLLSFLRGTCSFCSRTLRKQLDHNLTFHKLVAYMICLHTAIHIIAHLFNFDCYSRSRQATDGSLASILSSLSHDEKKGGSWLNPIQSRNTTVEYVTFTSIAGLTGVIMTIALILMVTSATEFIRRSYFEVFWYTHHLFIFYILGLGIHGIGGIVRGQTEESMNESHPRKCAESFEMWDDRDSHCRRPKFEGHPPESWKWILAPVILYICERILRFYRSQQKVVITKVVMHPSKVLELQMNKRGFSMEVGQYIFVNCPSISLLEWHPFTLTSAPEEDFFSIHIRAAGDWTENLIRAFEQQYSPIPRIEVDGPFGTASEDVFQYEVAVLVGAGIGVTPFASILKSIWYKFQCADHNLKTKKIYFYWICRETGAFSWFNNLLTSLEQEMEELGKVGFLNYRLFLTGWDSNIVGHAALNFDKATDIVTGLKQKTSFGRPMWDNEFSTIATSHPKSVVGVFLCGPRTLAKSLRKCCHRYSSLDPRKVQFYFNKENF

SMILES | inhibition
CC(C)(C)c1cc2nc(C(F)(F)F)cc(NNC(=O)Nc3ccc(OC(F)(F)F)cc3)n2n1 | 11.4% (inactive)
COc1cccc(NC(=S)NNc2ccc([N+](=O)[O-])cc2)c1 | 89.2%
CC(=O)/C(C=Nc1cc(C)c(O)c(Cl)c1)=C(\C)O | -27.6% (inactive)
Nc1nc(NCc2c(Cl)cccc2Oc2ccccc2)n[nH]1 | 74.1%
S=C(NNc1nccc(-c2cccnc2)n1)Nc1ccccc1 | 88.4%
CC(=O)Oc1ccc(OC(C)=O)c2c1[C@@H]1C=C[C@H]2CC1 | 75.9%
O=[N+]([O-])c1cc(C(F)(F)F)ccc1Oc1ccc(-c2nnco2)cc1 | 58.8%
CC(=O)c1ccc(NCN2C(=O)/C(=C\N(C)C)NC2=S)cc1 | 59.2%
CCOC(=O)C(=CNNc1ccnc2cc(Cl)ccc12)C(=O)OCC | 87.5%
Nc1nc(Nc2ccccc2)n[nH]1 | 73.6%
O=C(Nc1ccc(Cl)cc1)Oc1ccccc1N1CCSCC1 | 56.4%
O=c1[nH]c2ccsc2c(=O)n1CCO | 95.7%
COC(=O)c1sccc1-c1ccc(CN2CCCc3cc(OC)ccc32)o1 | 74.1%
ON/C=N/c1nnc(C(F)(F)F)s1 | 63.1%
CN(C)c1ccc(NC(=O)Nc2cccs2)cc1 | 48.3% (inactive)
CC1=CC(=O)C(CCC2=CC(=O)C(C)=CC2=O)=CC1=O | 10.4% (inactive)
CCC(=O)N1c2cc(Cl)ccc2-n2c(nn(C(=O)CC)c2=O)N1C(=O)CC | 81.7%
COc1cc(-c2nc(-c3ccccc3)c(-c3ccccc3)[nH]2)ccc1O | 84.1%
CCC(=O)Nc1ccc2c(c1)N(CC)C(C)(C)CC2C (stereo unspecified) | 65.4%
CCN(CC)c1ccc(NC(=O)C2CCCCC2)c(N(CC)CC)n1 | 37% (inactive)
O=C1c2ccccc2C(=O)N1CNc1ccc(N2CCOCC2)cc1 | 11.1% (inactive)
Nc1nc(NCc2ccccc2OC(F)(F)F)n[nH]1 | 78.4%
COc1cc2ncnc(NNC(=O)c3cccs3)c2cc1OC | 70.5%
O=C(Oc1ccccc1N1CCCCC1)c1sc2ccccc2c1Cl | 84.3%

SMILES | inhibition
O=C1C=C(I)C(=O)C=C1I | 60.4%
CCn1c(-c2cc(-c3ccccc3)sc2N)n[nH]c1=S | -5.1% (inactive)
N#Cc1c(N)sc2c1CCc1ccccc1-2 | 103%
c1ccc2c(c1)NC(c1ccc3c(c1)OCO3)O2 (stereo unspecified) | -39.8% (inactive)
O=C(NNc1c([N+](=O)[O-])cc(C(F)(F)F)cc1[N+](=O)[O-])c1ccccc1-n1cccc1 | 78%
Cc1cc(C(=O)NNc2cc(Cl)ccc2Cl)no1 | 108%
O=C(Oc1ccccc1N1CCOCC1)c1cccs1 | 87.8%
O=C(N/N=C/c1ccc(O)cc1)N/N=C/c1ccc(O)cc1 | 76.7%
O=C(Nc1ccc(N2CCCCC2)cc1)Nc1ccccc1OC(F)(F)F | 73.9%
CN(C)c1ccc(/C=N/Nc2c(Cl)cncc2Cl)cc1 | 73.6%
S=c1[nH]cc(-c2ccc(Br)cc2)[nH]1 | 70.8%
O=S(=O)(Nc1ccc(N2CCCCC2)cc1)c1ccccc1 | 85.4%
COc1ccc(N(C)CC(=O)O)c(C(=O)O)c1 | 75%
COc1ccc2c(c1)CCCN2Cc1c[nH]c2ccccc12 | 26.5% (inactive)
COC(=O)C1=C(Nc2ccc(O)cc2)CSC1 | 63.7%
CCN(CC)c1ccc(NC(=O)c2c(F)cccc2F)c(N(CC)CC)n1 | 37.1% (inactive)
COCCCNC(=S)NNC(=S)Nc1ccccc1 | 70.1%
Cn1cnc(S(=O)(=O)Nc2ccc(N3CCCCC3)cc2)c1 | 77.2%
Cc1ccc(NCN2C(=O)c3ccc([N+](=O)[O-])cc3C2=O)cc1 | 17.8% (inactive)
Cc1cc(S(=O)(=O)NNc2ncnc3c2cnn3C)c(C)cc1Cl | 102%
Cc1cc(C)cc(NC(=O)Nc2ccc(N3CCCCC3)cc2)c1 | 74.4%
O=C(NNc1c([N+](=O)[O-])cc(C(F)(F)F)cc1[N+](=O)[O-])c1ccco1 | 92.8%
COc1ccccc1NNC(=O)c1cc(C(C)(C)C)nn1Cc1ccccc1 | 92.4%
Cc1csc2ncnc(NNS(=O)(=O)c3cc(C(F)(F)F)cc(C(F)(F)F)c3)c12 | 81.6%

SMILES | inhibition
Cc1ccc(SC#N)c(N)n1 | 63.2%
COc1ccc(Cl)cc1NC(=O)Nc1ccc(N(C)C)cc1 | 88.8%
Cc1cc(Cl)ccc1NC(=S)NNC(=S)Nc1ccc(F)cc1 | 89%
COc1ccc(OC(=O)c2ccc3ncccc3c2)cc1 | 51.6%
O=C(Oc1ccccc1N1CCOCC1)c1cccnc1Oc1ccccc1 | 71.9%
O=c1[nH]nc(N2CCSCC2)[nH]1 | 96.6%
CCC1=Nc2cccc3cccc(c23)N1 | 14% (inactive)
c1ccc2c(c1)Nc1nc3ccccc3nc1N2 | 79.7%
Cn1ncc(C(=O)NC(=O)Nc2ccc(F)cc2)c1[N+](=O)[O-] | 6.3% (inactive)
CCOc1ccccc1Nc1n[nH]c(=S)s1 | 81.5%
CC[n+]1c(C)csc1Nc1ccc(N2CC(C)OC(C)C2)cc1 (stereo unspecified) | 89.3%
Cc1nc(C(F)(F)F)c(C(=O)NNc2ncc(C(F)(F)F)cc2Cl)s1 | 101%
CSC1=NS(=O)(=O)c2c(C)nn(C)c2S1 | 33.3% (inactive)
CCS(=O)(=O)c1ccc(O)c(NC(=O)c2ccccc2C(=O)O)c1 | -41.4% (inactive)
CN(C)c1ccc(NC(=O)Nc2ccc(OCc3ccccc3)cc2)cc1 | 90.2%
COc1cccc(NC(=S)NNC(=S)NC2CC3CCC2C3)c1 (stereo unspecified) | 78.9%
Cc1noc(C)c1C(=O)Nc1ccc(N2CCOCC2)nc1N1CCOCC1 | 97.5%
O=C(Oc1ccccc1N1CCCCC1)c1ccco1 | 95%
CCC(CO)Nc1nc2c([nH]1)c(=O)n(C)c(=O)n2C (stereo unspecified) | -32.2% (inactive)
CC1CN(c2ccc(NC(=S)NN)cc2)CC(C)O1 (stereo unspecified) | 59.5%
NS(=O)(=O)c1ccc(NNC(=O)c2c(F)cccc2Cl)cc1 | 74.3%
COc1cccc(C(=O)CSc2nsc(SCC(=O)c3cccc(OC)c3)c2C#N)c1 | 44.1% (inactive)
Nc1nc2[nH]c(=S)[nH]c2c(=O)[nH]1 | 29.6% (inactive)
Cc1cc(Br)c(NC(=S)NNc2ccccc2)c(Br)c1 | 76.9%

SMILES | inhibition
FC(F)(F)c1ccc2c(c1)Nc1ccccc1S2 | 86.9%
COc1ccc(OC)c(S(=O)(=O)c2ccc([N+](=O)[O-])cc2Cl)c1 | 43.9% (inactive)
CC(C)(C)c1csc(NNC(=O)c2ccc(Cl)cc2)n1 | 81.8%
COc1ccc(C(=O)NNc2c([N+](=O)[O-])cc(C(F)(F)F)cc2[N+](=O)[O-])cc1 | 88.1%
COc1cc2ncnc(NNS(=O)(=O)c3cc(C)c(Cl)cc3C)c2cc1OC | 93%
Cc1cc(S(=O)(=O)NNc2ncnc3cc(C(C)(C)C)sc23)c(C)cc1Cl | 71%
CCN(CC)c1ccc(N=C2C=CC(=O)c3ccccc32)c(C)c1 | 23.7% (inactive)
O=C(Oc1cccc2[nH]ccc12)c1ccc(C(F)(F)F)cc1 | 30.4% (inactive)
O=c1[nH][nH]c2cccc(F)c12 | 9.8% (inactive)
CN(NC=C(C#N)C#N)c1ccccc1[N+](=O)[O-] | 100%
O=C(O)/C(=N/Nc1ccccc1O)c1ccccc1 | 62.5%
Cn1nc(-c2ccccc2)c(O)c(N=Nc2ccccc2)c1=O | 88.9%
Cc1ccccc1C(=O)Oc1ccc(-c2csnn2)cc1 | 54.9%
O=[N+]([O-])c1cc(C(F)(F)F)cc([N+](=O)[O-])c1Sc1ncc2ccccn12 | -0.1% (inactive)
CC(C)C(=O)NNc1nc2c(c(=O)n(C)c(=O)n2C)n1Cc1ccc(Cl)cc1 | 76.1%
Nc1nc(NCc2ccccn2)n[nH]1 | 78.6%
CC1(C)CC(Nc2ccc(Nc3ccccc3)cc2)CC(C)(C)N1 | 61.5%
O=c1c(Cl)c2oc3ccccc3nc-2c2ccccc12 | 56.3%
O=C1C=CC(=O)N1CCc1ccccc1 | 11.1% (inactive)
CCOC(=O)c1nsc(/C(C)=N/Nc2ccccc2)c1N | 16% (inactive)
CCOC(=O)C1=C(Nc2ccc(OC(C)=O)cc2)C(=O)N(C(C)(C)C)C1 | 72.9%
Cc1oc(-c2ccc(Cl)cc2)cc1C(=O)O/N=C(\N)Cc1nc2cccnc2n1C1CC1 | -17.1% (inactive)
O=c1c2c(-c3ccc([N+](=O)[O-])cc3)onc2n(-c2ccccc2)c(=O)n1-c1ccccc1 | 29% (inactive)
O=C(Nc1ccc(Cl)cc1Cl)c1cc([N+](=O)[O-])cc2c1-c1ccc([N+](=O)[O-])cc1C2=O | -22.8% (inactive)
